Reference: ChEMBL document CHEMBL3784976 (J Med Chem, 2016)

Columns and labels:
[1] = target: Histamine H2 receptor (Homo sapiens) (UniProt P25021); assay: Displacement of [125I]APT from human recombinant histamine H2 receptor expressed in CHO cells assessed as remaining radioligand binding at 10 uM after 120 mins by scintillation counting method relative to control; format: cell-based
[2] = target: Melanocortin receptor 4 (Homo sapiens) (UniProt P32245); assay: Displacement of [125I]NDP-a-MSH from human recombinant MC4 receptor expressed in CHO cells assessed as remaining radioligand binding at 10 uM after 120 mins by scintillation counting method relative to control; format: cell-based
[3] = target: Sodium-dependent noradrenaline transporter (Homo sapiens) (UniProt P23975); assay: Displacement of [3H]nisoxetine from human recombinant norepinephrine transporter expressed in CHO cells assessed as remaining radioligand binding at 10 uM after 120 mins by scintillation counting method relative to control; format: cell-based
[4] = target: Substance-P receptor (Homo sapiens) (UniProt P25103); assay: Displacement of [125I]-Substance P LYS3 from NK1 receptor in human U373MG cells assessed as remaining radioligand binding at 10 uM after 60 mins by scintillation counting method relative to control; format: cell-based; conditions: U-373MG ATCC
[5] = target: Sodium channel protein type 9 subunit alpha (Mus musculus) (UniProt Q62205); assay: Inhibition of Nav1.7 in mouse DRG neurons at 10 uM relative to control
[6] = target: Somatostatin receptor type 4 (Homo sapiens) (UniProt P31391); assay: Displacement of [125I]Tyr11-somatostatin-14 from human recombinant SST4 receptor expressed in CHO cells assessed as remaining radioligand binding at 10 uM after 120 mins by scintillation counting method relative to control; format: cell-based
[7] = target: Transient receptor potential cation channel subfamily A member 1 (Rattus norvegicus, UniProt Q6RI86); assay: Antagonist activity at rat TRPA1 expressed in tetracycline-inducible T-REx expression system transfected CHO cells assessed as inhibition of methylglyoxal-induced 45Ca2+ uptake preincubated for 10 mins followed by methylglyoxal addition measured after 3 mins by TopCount microplate scintillator counting method; format: cell-based
Procedure, shortened: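 Compound given 10 min at RT in HBSS/1 mM HEPES/0.1 mg/mL BSA, final 2.0 nM–40 μM (1:3 steps); then methylglyoxal (final 2.74 mM) plus 45Ca2+ (final 10 μCi/mL) in Ham's F-12/15 mM HEPES/0.1% BSA, 3 min at RT. Cells washed three times, then scintillation counted. MG uptake = 100%, no-agonist buffer = 0%. Four-parameter fit gives IC50.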

Sequence of Somatostatin receptor type 4 (Homo sapiens) (P31391 whole entry): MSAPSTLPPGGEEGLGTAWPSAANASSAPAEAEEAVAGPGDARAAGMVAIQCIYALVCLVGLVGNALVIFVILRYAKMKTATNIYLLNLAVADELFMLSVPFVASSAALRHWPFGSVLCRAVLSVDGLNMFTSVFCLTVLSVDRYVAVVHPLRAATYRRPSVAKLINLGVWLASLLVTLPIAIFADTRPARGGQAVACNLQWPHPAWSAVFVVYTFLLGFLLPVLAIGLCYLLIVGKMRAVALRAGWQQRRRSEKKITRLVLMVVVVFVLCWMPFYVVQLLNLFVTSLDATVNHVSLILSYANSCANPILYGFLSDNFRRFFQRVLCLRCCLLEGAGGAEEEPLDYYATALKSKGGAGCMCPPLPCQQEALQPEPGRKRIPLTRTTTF
Sequence of Sodium-dependent noradrenaline transporter (Homo sapiens) (P23975 whole entry): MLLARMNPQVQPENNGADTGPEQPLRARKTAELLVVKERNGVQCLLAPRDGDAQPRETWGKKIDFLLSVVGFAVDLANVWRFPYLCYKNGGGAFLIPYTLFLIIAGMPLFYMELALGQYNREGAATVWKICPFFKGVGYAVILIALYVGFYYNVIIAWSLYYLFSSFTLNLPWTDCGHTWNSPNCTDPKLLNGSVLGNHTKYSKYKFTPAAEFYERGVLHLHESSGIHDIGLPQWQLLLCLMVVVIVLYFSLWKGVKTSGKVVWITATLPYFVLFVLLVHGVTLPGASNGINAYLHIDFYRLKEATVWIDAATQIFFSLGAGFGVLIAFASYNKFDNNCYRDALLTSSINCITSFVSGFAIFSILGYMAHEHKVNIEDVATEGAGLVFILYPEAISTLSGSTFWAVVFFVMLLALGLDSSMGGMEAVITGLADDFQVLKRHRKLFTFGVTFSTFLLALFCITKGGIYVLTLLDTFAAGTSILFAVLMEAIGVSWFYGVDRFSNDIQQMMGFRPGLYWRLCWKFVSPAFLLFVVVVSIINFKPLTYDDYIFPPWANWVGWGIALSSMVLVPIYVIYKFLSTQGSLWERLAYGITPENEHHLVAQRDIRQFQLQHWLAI
Sequence of Substance-P receptor (Homo sapiens) (P25103 whole entry): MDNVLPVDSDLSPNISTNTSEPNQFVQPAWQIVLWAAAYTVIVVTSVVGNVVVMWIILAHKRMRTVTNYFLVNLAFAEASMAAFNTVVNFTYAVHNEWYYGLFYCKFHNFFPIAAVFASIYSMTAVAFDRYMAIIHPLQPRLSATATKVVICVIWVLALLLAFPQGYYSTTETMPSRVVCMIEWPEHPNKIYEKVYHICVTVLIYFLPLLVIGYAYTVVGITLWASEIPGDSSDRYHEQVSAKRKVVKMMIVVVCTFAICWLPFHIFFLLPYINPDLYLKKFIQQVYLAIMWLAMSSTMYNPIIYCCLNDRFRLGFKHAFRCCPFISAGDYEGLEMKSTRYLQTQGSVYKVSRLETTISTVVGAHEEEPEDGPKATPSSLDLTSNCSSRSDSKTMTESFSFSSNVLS
Sequence of Histamine H2 receptor (Homo sapiens) (P25021 whole entry): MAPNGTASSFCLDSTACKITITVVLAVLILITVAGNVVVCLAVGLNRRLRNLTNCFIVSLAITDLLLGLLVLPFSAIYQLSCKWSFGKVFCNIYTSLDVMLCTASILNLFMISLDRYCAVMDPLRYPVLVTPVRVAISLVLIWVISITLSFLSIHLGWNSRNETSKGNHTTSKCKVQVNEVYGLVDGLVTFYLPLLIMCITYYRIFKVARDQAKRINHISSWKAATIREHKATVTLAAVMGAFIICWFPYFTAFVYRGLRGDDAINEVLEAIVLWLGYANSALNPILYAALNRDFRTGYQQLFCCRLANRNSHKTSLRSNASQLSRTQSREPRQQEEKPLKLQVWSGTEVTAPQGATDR
Sequence of Transient receptor potential cation channel subfamily A member 1 (Q6RI86 whole entry): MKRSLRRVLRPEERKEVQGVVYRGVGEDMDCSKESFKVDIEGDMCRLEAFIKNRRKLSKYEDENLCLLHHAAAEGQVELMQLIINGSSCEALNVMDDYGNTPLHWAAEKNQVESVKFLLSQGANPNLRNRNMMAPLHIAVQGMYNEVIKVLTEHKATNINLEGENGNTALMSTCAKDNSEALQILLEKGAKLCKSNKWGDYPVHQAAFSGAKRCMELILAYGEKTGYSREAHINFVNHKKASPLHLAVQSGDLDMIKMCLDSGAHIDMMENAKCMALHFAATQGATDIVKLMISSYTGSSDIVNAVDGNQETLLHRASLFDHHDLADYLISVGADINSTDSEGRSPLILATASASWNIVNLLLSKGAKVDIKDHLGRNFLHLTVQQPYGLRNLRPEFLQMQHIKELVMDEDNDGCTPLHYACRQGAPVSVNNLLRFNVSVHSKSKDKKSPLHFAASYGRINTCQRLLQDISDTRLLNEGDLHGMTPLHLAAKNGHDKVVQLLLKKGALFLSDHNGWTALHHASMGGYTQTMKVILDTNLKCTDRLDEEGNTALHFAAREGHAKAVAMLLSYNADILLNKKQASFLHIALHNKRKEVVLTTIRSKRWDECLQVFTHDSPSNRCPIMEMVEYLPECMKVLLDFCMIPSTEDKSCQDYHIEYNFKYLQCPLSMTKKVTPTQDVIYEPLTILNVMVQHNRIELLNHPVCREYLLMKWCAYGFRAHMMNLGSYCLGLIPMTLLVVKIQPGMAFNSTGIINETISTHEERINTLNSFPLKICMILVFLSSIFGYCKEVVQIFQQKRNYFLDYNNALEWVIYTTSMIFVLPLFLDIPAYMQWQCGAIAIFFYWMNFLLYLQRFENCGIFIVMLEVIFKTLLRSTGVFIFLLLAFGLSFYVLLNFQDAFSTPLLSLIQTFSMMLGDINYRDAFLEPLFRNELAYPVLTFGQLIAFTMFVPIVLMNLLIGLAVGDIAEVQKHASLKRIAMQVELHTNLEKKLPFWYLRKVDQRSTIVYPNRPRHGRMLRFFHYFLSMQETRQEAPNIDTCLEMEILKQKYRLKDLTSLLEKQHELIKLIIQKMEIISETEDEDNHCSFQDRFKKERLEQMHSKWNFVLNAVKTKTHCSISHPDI
Sequence of Sodium channel protein type 9 subunit alpha (Mus musculus) (Q62205 whole entry, looked up): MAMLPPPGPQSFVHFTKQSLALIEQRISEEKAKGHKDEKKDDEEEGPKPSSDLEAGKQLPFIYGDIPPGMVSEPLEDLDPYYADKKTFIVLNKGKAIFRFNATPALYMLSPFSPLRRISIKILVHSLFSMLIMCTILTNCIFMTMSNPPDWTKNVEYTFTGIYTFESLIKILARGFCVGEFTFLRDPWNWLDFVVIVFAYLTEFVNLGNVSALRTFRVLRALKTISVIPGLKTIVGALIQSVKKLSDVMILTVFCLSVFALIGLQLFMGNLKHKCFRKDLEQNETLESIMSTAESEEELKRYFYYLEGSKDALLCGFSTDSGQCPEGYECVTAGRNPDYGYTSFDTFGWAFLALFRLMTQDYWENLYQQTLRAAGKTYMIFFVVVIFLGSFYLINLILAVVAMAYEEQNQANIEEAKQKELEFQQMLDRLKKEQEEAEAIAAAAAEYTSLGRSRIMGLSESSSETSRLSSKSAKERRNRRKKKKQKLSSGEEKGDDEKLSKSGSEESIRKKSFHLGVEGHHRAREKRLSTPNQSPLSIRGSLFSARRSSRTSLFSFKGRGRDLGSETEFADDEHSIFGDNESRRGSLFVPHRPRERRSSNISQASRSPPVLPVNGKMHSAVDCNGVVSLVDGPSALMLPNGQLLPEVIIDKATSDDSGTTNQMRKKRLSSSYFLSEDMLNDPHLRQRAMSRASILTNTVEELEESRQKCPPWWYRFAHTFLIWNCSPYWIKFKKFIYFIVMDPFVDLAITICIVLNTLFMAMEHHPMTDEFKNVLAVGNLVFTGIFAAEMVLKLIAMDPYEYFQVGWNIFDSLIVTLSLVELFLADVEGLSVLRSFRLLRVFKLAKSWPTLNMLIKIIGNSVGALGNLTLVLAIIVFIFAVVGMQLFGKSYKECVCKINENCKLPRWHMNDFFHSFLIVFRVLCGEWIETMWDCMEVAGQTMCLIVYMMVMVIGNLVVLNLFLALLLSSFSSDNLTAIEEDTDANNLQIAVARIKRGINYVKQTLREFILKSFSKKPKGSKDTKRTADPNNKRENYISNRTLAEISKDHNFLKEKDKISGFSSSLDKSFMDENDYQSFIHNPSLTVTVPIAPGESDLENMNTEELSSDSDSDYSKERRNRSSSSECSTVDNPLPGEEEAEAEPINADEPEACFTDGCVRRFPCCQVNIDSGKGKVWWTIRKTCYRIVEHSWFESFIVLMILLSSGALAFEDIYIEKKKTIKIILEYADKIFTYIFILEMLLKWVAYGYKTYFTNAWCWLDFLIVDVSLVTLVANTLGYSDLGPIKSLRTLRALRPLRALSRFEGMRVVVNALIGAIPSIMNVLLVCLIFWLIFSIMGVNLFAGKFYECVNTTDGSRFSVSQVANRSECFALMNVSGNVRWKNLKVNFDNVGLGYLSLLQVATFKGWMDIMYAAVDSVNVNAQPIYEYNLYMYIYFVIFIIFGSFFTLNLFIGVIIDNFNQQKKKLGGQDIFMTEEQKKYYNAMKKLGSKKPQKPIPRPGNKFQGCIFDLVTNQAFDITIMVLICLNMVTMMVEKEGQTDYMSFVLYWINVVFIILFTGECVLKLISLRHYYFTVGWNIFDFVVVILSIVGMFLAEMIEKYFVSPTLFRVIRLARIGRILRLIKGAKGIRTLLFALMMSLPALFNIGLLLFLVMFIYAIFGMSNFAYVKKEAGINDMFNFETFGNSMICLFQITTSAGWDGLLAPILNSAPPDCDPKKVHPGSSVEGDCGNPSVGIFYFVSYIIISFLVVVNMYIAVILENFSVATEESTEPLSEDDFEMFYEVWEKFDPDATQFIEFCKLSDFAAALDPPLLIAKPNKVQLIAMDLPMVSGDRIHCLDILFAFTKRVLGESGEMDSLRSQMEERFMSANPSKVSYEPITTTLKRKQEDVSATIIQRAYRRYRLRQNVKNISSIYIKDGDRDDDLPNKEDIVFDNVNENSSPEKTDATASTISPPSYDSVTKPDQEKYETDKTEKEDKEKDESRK

Activity [1]: > 77%
Activity [2]: > 77%
Activity [3]: > 77%
Activity [4]: > 77%
inhibition [5]: 10%
Activity [6]: > 77%
IC50 [7]: 19 nM
SMILES: Cn1cnc2ncn(Cc3nc(CCc4ccc(Cl)cc4)no3)c(=O)c21
